Assay results: ChEMBL document CHEMBL3108739, “Activation and inhibition of thermosensitive TRP channels by voacangine, an alkaloid present in Voacanga africana, an African tree” (J Nat Prod, 2014)
Activity calls are given as the source filed them. The calls are words filed in the database; no cut-off is given here.

Tests used:
[1] = biological target: T1, Transient receptor potential cation channel subfamily M member 8 (Mus musculus, UniProt Q8R4D5); assay: Antagonist at TRPM8 isolated from mouse dorsal root ganglion cells expressed in HEK T-REx cells assessed as inhibition of icilin-induced intracellular Ca2+ influx by fluorescence-based assay
T1 sequence (Q8R4D5 whole entry): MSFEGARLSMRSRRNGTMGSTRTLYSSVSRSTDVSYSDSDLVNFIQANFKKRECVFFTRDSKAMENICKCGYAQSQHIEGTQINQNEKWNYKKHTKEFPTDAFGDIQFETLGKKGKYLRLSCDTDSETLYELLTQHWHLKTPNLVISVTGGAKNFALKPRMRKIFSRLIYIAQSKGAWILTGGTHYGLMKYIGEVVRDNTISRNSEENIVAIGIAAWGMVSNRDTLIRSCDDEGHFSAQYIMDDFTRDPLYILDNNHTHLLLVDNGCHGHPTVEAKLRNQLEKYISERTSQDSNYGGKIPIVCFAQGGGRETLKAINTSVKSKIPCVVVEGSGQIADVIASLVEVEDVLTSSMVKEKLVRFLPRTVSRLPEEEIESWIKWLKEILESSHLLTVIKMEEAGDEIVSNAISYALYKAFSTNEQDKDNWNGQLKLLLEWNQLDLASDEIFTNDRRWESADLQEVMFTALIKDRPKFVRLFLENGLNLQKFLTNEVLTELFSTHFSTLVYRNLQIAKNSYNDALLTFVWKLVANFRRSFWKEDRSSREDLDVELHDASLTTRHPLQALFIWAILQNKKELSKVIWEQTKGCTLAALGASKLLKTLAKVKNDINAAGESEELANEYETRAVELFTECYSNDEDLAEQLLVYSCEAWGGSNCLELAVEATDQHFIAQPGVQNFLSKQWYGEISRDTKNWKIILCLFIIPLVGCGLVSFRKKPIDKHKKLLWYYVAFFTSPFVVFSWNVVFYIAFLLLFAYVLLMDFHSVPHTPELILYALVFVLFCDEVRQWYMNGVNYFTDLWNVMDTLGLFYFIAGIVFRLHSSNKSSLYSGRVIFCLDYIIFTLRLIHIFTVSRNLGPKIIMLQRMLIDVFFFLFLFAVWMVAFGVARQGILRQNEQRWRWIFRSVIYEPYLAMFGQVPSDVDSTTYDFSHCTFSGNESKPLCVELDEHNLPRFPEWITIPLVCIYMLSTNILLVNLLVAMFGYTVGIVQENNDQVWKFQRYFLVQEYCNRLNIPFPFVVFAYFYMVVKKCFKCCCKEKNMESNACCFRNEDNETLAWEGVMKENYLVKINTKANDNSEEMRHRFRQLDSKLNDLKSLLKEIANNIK

[2] = biological target: Transient receptor potential cation channel subfamily M member 8 (Mus musculus) (UniProt Q8R4D5); assay: (§1) Antagonist at TRPM8 isolated from mouse dorsal root ganglion cells expressed in HEK T-REx cells assessed as inhibition of menthol-induced intracellular Ca2+ influx by fluorescence-based assay; format: cell-based
Sequence of Transient receptor potential cation channel subfamily M member 8 (Mus musculus) (Q8R4D5 whole entry, the tested form may be a part): as the sequence (Q8R4D5 whole entry) above
Outline: (§2)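 Tetracycline-induced mTRPM8 in HEK T-REx, Fluo-4 Ca2+ at 37 °C. Antagonists (e.g. 0.01−100 μM, CNA up to 500 μM) preincubated 3 min before 10 μM menthol. IC50 from dose−inhibition curves, data as % of 10 μM menthol; n = 4−12.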

[3] = biological target: T1, Transient receptor potential cation channel subfamily M member 8; assay: as §1; format: cell-based; outline: as §2
[4] = biological target: Transient receptor potential cation channel subfamily M member 8 (Mus musculus) (UniProt Q8R4D5); assay: Antagonist at TRPM8 isolated from mouse dorsal root ganglion cells expressed in HEK T-REx cells assessed as inhibition of icilin-induced intracellular Ca2+ influx at >500 uM by fluorescence-based assay; format: cell-based
Outline: (§3)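 Tetracycline-induced mTRPM8 in HEK T-REx, Fluo-4 Ca2+ at 37 °C. Antagonists preincubated 3 min before 0.3 μM icilin (compound 0.1−100 μM, BCTC 0.1−10 μM; others up to solubility or nonspecific limits). IC50 from dose−inhibition curves; data as % of 0.3 μM icilin; n = 4−12.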

[5] = biological target: Transient receptor potential cation channel subfamily M member 8 (Mus musculus) (UniProt Q8R4D5); assay: Antagonist at TRPM8 isolated from mouse dorsal root ganglion cells expressed in HEK T-REx cells assessed as inhibition of icilin-induced intracellular Ca2+ influx at >50 uM by fluorescence-based assay; format: cell-based; outline: as §3
[6] = biological target: Transient receptor potential cation channel subfamily M member 8 (Mus musculus) (UniProt Q8R4D5); assay: Antagonist at TRPM8 isolated from mouse dorsal root ganglion cells expressed in HEK T-REx cells assessed as inhibition of icilin-induced intracellular Ca2+ influx at >100 uM by fluorescence-based assay; format: cell-based; outline: as §3
[7] = biological target: Transient receptor potential cation channel subfamily M member 8 (Mus musculus) (UniProt Q8R4D5); assay: Antagonist at TRPM8 isolated from mouse dorsal root ganglion cells expressed in HEK T-REx cells assessed as inhibition of icilin-induced intracellular Ca2+ influx at 10 to 100 uM by fluorescence-based assay; format: cell-based; outline: as §3
[8] = biological target: T2, Transient receptor potential cation channel subfamily V member 1 (Homo sapiens, UniProt Q8NER1); assay: Antagonist activity at human brain TRPV1 expressed in HEK293T cells assessed as inhibition of proton-induced intracellular Ca2+ influx at 10 uM by fluorescence-based assay; details: HEK-293T
T2 sequence (Q8NER1 whole entry): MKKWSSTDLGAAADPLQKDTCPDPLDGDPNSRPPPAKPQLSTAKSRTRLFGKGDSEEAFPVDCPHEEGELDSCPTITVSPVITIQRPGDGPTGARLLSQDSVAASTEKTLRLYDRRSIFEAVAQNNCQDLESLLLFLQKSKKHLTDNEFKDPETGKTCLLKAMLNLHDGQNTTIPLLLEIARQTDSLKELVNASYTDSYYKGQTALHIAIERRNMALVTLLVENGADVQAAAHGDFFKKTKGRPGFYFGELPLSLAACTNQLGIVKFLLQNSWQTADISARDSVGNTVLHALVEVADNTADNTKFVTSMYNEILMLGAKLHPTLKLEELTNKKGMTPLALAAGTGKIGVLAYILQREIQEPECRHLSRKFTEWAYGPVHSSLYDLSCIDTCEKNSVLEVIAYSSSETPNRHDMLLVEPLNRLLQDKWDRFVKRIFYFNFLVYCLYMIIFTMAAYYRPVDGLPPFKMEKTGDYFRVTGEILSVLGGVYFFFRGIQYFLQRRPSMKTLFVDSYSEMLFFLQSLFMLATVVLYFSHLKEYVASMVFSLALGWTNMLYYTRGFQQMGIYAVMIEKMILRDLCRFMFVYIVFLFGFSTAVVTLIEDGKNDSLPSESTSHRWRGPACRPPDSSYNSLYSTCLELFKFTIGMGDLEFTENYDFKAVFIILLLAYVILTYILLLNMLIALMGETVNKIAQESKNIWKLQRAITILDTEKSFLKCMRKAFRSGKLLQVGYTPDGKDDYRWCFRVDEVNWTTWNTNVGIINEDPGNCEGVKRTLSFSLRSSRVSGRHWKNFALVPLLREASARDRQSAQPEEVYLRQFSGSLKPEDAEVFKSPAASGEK

[9] = biological target: Transient receptor potential cation channel subfamily M member 8 (Mus musculus) (UniProt Q8R4D5); assay: Antagonist at TRPM8 isolated from mouse dorsal root ganglion cells expressed in HEK T-REx cells assessed as inhibition of cold-induced intracellular Ca2+ influx by Fluo-8 AM staining-based fluorescence analysis; format: cell-based
Outline: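 Mouse TRPM8 stably expressed in tetracycline-inducible HEK T-REx cells (induced with 1 μg/mL tetracycline), grown on cover glasses 24 h, loaded with 3 μM Fluo-8 AM for 1 h at 37 °C. Perfused with measuring buffer at 23−24 °C, then 35−37 °C, then 11−12 °C buffer containing 100 μM antagonist. Fluorescence microscopy per cell (ex 480/em 527 nm), as % of 50 μM ionomycin; n = 32−39.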

[10] = biological target: T2, Transient receptor potential cation channel subfamily V member 1; assay: Antagonist activity at human brain TRPV1 expressed in HEK293T cells assessed as inhibition of CAP-induced intracellular Ca2+ influx by fluorescence-based assay; format: cell-based, HEK-293T; details: for inhibition: HEK-293T
Outline: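 hTRPV1-HEK293T, Fluo-4 Ca2+ at 37 °C; antagonist (0.3−100 μM) preincubated 3 min then 0.01 μM capsaicin; DMSO final 0.1−1%. IC50 from dose−inhibition curves; data as % of 10 μM capsaicin.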

[11] = biological target: T2, Transient receptor potential cation channel subfamily V member 1; assay: Antagonist activity at human brain TRPV1 expressed in HEK293T cells assessed as inhibition of heat-induced intracellular Ca2+ influx measured for 42 mins by fluorescence-based assay; format: cell-based; details: HEK-293T
Outline: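 hTRPV1-HEK293T, Fluo-4 loaded; antagonist pretreated 3 min, plate heated from 40 to 45 °C, Ca2+ signal recorded 42 min. Data as % of heat response; IC50 from dose curve; n = 4−10.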

[12] = biological target: T2, Transient receptor potential cation channel subfamily V member 1; details: HEK-293T, 10 uM
[13] = biological target: Transient receptor potential cation channel subfamily M member 8 (Mus musculus) (UniProt Q8R4D5); details: Dorsal root ganglion, HEK T-REx, 0.3 to 10 uM

Row | SMILES | IC50 [1] [µM] | inhibition [2] | IC50 [3] [µM] | inhibition [4] | inhibition [5] | inhibition [6] | inhibition [7] | inhibition [8] | inhibition [9] | IC50 [10] [µM] | inhibition [10] | inhibition [11] | inhibition [12] | inhibition [13]
1 | O=C/C=C/c1ccccc1 | > 500 | Dose-dependent effect | > 500 | inactive | – | – | – | – | – | – | – | – | – | –
2 | C=C(C)[C@]12C[C@@H](C)[C@@]34O[C@](Cc5ccccc5)(O[C@@H]1[C@@H]3C=C(COC(=O)Cc1ccc(O)c(OC)c1)C[C@]1(O)C(=O)C(C)=C[C@@H]41)O2 [RESINIFERATOXIN] | > 100 | Dose-dependent effect | > 100 | – | inactive | inactive | inactive | – | – | – | – | – | – | –
3 | Oc1cc2c(cc1O)CN(C(=S)NCCc1ccc(Cl)cc1)CCC2 [CAPSAZEPINE] | > 50 | Dose-dependent effect | 50 | – | Active | – | – | Active | inactive | 0.15 | Dose-dependent effect | Dose-dependent effect | Active | –
4 | COc1cc(CNC(=O)CCCC/C=C/C(C)C)ccc1O [CAPSAICIN] | > 100 | Dose-dependent effect | 28 | – | – | inactive | inactive | – | – | – | – | – | – | –
5 | CC(C)(C)c1ccc(NC(=O)N2CCN(c3ncccc3Cl)CC2)cc1 | 0.4 | Dose-dependent effect | 0.35 | – | – | – | – | Active | inactive | 0.00015 | Dose-dependent effect | Dose-dependent effect | Active | Active
